Test results published in ChEMBL document CHEMBL1125733, “Fluoronaphthyridines and -quinolones as antibacterial agents. 3. Synthesis and structure-activity relationships of new 1-(1,1-dimethyl-2-fluoroethyl), 1-[1-methyl-1-(fluoromethyl)-2-fluoroethyl], and 1-[1,1-(difluoromethyl)-2-fluoroethyl] substituted derivatives” (J Med Chem, 1991).
Converted amounts (≈) assume the structure as drawn.

Key:
Staphylococcus aureus [1] = assay: In vitro antibacterial activity (minimum inhibitory concentration, MIC) against Staphylococcus aureus A 9537.; assay type: functional
Escherichia coli [2] = assay: In vitro antibacterial activity against Escherichia coli A 15119; assay type: functional
Proteus mirabilis = assay: In vitro antibacterial activity (minimum inhibitory concentration, MIC) against Proteus mirabilis A 9900; assay type: functional
Klebsiella pneumoniae = assay: In vitro antibacterial activity against Klebsiella pneumoniae A 9664; assay type: functional
Pseudomonas aeruginosa [3] = assay: Compound was tested in vitro for its antibacterial activity (minimum inhibitory concentration, MIC) against Pseudomonas aeruginosa A 9843; assay type: functional
Enterococcus faecalis = assay: In vitro antibacterial activity against Enterococcus faecalis A 9809; assay type: functional
Morganella morganii = assay: In vitro antibacterial activity against Morganella morganii A 15153; assay type: functional
Serratia marcescens = assay: In vitro antibacterial activity (minimum inhibitory concentration) against Serratia marcescens A 20019.; assay type: functional
Enterobacter cloacae = assay: In vitro antibacterial activity against Enterobacter cloacae A 9656; assay type: functional
Bacteroides fragilis = assay: Compound was tested in vitro for its antibacterial activity (minimum inhibitory concentration) against Bacteroides fragilis A 22862.; assay type: functional; details: A22862
Streptococcus pneumoniae = assay: In vitro antibacterial activity against Streptococcus pneumoniae A 9585; assay type: functional
Haemophilus influenzae = assay: In vitro antibacterial activity against Haemophilus influenzae A 21515; assay type: functional
Staphylococcus aureus [4] = assay: In vitro antibacterial activity against Staphylococcus aureus A 24227; assay type: functional
in vivo [5] = details: dog, po, 25 mg/kg
Mus musculus [6] = organism: Mus musculus; details: in vivo, po, 40 mg/kg
in vivo [7] = details: mouse, blood, po, 40 mg/kg
Canis familiaris [8] = assay: Compound was evaluated in vivo in urine sample collected over 24 hours for its concentration after 25 mg/kg peroral administration to dogs.; details: route oral
Escherichia coli [9] = assay: Compound was tested for the dose to protect 50% of mice from lethal infection against Escherichia coli A 15119 after peroral administration to OF1-strain of female Swiss mice.; assay type: functional; details: po, read-out: PD50
Summary of the method: (§1)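 Compounds dissolved in sterile water and given orally to female OF1 Swiss mice weighing 18-25 g, five mice per group.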

[10] = Compound was evaluated in vivo in blood samples from the orbital sinus for its concentration after an intramuscular administration of 40 mg/kg in mice; assay type: ADME, organism-based; design: dose 40 mg/kg, route intramuscular; details: mouse, im
Summary of the method: (§2)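 Mice were dosed at 40 mg/kg, either orally with a blunt needle and syringe or intramuscularly, with separate groups for each route. Blood was drawn from the orbital sinus at 5, 15, 30, 60, 120 and 180 min. Urine was pooled over 24 h. Drug levels were measured by agar disk diffusion microbioassay with Salmonella enteritidis A9531 as the assay organism.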

Staphylococcus aureus [11] = assay: Compound was tested for the dose to protect 50% of mice from lethal infection against Staphylococcus aureus A 9606 after peroral administration to OF1-strain of female Swiss mice.; assay type: functional; details: po, read-out: PD50; summary of the method: as §1
[12] = Compound was tested for the dose to protect 50% of mice from lethal infection against Streptococcus pneumoniae after peroral administration to OF1-strain of female Swiss mice.; assay type: functional; details: po, read-out: PD50; summary of the method: as §1
in vivo [13] = details: mouse, blood, po, 40 mg/kg; remark: listed apart in the source
[14] = Compound was evaluated in vivo in blood samples from the orbital sinus for its half life after 40 mg/kg of intramuscular administration in mice.; assay type: ADME, organism-based; design: dose 40 mg/kg, route intramuscular; details: mouse, im
Mus musculus [15] = assay: Compound was evaluated in vivo in urine sample collected over 24 hours for its concentration after 40 mg/kg intramuscular administration to mice; assay type: functional; summary of the method: as §2
Canis familiaris [16] = organism: Canis familiaris; details: dog, in vivo, po, 25 mg/kg
Pseudomonas aeruginosa [17] = assay: Compound was tested for the dose to protect 50% of mice from lethal infection against Pseudomonas aeruginosa A9843 after peroral administration to OF1-strain of female Swiss mice.; assay type: functional; details: po, read-out: PD50; summary of the method: as §1
Mus musculus [18] = assay: Compound was evaluated in vivo in urine sample collected over 24 hours for its concentration after 40 mg/kg peroral administration to mice; assay type: functional; details: route oral; summary of the method: as §2
in vivo [19] = details: dog, po, 25 mg/kg; remark: listed apart in the source
Mus musculus [20] = assay: Compound was evaluated in vivo in blood samples from the orbital sinus for its concentration using Area under the time-concentration curve after 40 mg/kg intramuscular administration to mice; assay type: ADME, organism-based; design: dose 40 mg/kg, route intramuscular; details: im; summary of the method: as §2

Compound | MIC (Staphylococcus aureus [1]) | MIC (Escherichia coli [2]) | MIC (Proteus mirabilis) | MIC (Klebsiella pneumoniae) | S | MIC (Pseudomonas aeruginosa [3]) | MIC (Enterococcus faecalis) | MIC (Morganella morganii) | MIC (Serratia marcescens) | MIC (Enterobacter cloacae) | MIC (Bacteroides fragilis) | MIC (Streptococcus pneumoniae) | MIC (Haemophilus influenzae) | MIC (Staphylococcus aureus [4]) | other results
CC(C)(C)n1cc(C(=O)O)c(=O)c2cc(F)c(N3CCNCC3)cc21 | 0.25 µg/mL (≈ 0.72 µM) | 0.06 µg/mL (≈ 0.173 µM) | 0.25 µg/mL (≈ 0.72 µM) | 0.06 µg/mL (≈ 0.173 µM) | 130 µg/mL | 0.5 µg/mL (≈ 1.44 µM) | 2 µg/mL (≈ 5.76 µM) | 0.25 µg/mL (≈ 0.72 µM) | 0.5 µg/mL (≈ 1.44 µM) | 0.13 µg/mL (≈ 0.374 µM) |  |  |  |  | 
Cl.O=C(O)c1cn(C(CF)(CF)CF)c2nc(N3CC4C[C@@H]3CN4)c(F)cc2c1=O | 4 µg/mL | 0.25 µg/mL | 1 µg/mL | 0.5 µg/mL | 240 µg/mL | 4 µg/mL | 32 µg/mL | 0.25 µg/mL | 1 µg/mL | 0.25 µg/mL | 125 µg/mL | 32 µg/mL | 0.06 µg/mL | 4 µg/mL | 
CC(C)(C)n1cc(C(=O)O)c(=O)c2cc(F)c(N3C[C@H]4C[C@@H]3CN4)nc21 | 0.03 µg/mL (≈ 0.0832 µM) | 0.008 µg/mL (≈ 0.0222 µM) | 0.06 µg/mL (≈ 0.166 µM) | 0.016 µg/mL (≈ 0.0444 µM) | 80 µg/mL | 0.25 µg/mL (≈ 0.694 µM) | 0.5 µg/mL (≈ 1.39 µM) | 0.06 µg/mL (≈ 0.166 µM) | 0.06 µg/mL (≈ 0.166 µM) | 0.016 µg/mL (≈ 0.0444 µM) | 4 µg/mL (≈ 11.1 µM) | 0.13 µg/mL (≈ 0.361 µM) | 0.03 µg/mL (≈ 0.0832 µM) | 0.03 µg/mL (≈ 0.0832 µM) | half-life (in vivo [5]): 4.5 h; AUC (Mus musculus [6]): 14000 ng·h/mL; Cmax (in vivo [7]): 10000 ng/mL; UR (Canis familiaris [8]): 20%; ED50 (Escherichia coli [9]): 1.8 mg/kg; Cmax [10]: 13000 ng/mL; ED50 (Staphylococcus aureus [11]): 1.6 mg/kg; ED50 [12]: 29.7 mg/kg; half-life (in vivo [13]): 1.6 h; half-life [14]: 1.58 h; UR (Mus musculus [15]): 39%; AUC (Canis familiaris [16]): 55000 ng·h/mL; ED50 (Pseudomonas aeruginosa [17]): 4.7 mg/kg; UR (Mus musculus [18]): 34%; Cmax (in vivo [19]): 5600 ng/mL; AUC (Mus musculus [20]): 25000 ng·h/mL
CC(CF)(CF)n1cc(C(=O)O)c(=O)c2cc(F)c(N3CC[C@H](N)C3)cc21.CS(=O)(=O)O | 0.06 µg/mL | 0.008 µg/mL | 0.03 µg/mL | 0.13 µg/mL |  | 0.25 µg/mL | 0.5 µg/mL | 0.016 µg/mL | 0.13 µg/mL | 0.06 µg/mL | 4 µg/mL | 0.5 µg/mL | 0.001 µg/mL | 0.13 µg/mL | 
CC(C)(CF)n1cc(C(=O)O)c(=O)c2cc(F)c(N3C[C@H]4CC3CN4)cc21.Cl | 0.5 µg/mL | 0.016 µg/mL | 0.06 µg/mL | 0.06 µg/mL |  | 0.25 µg/mL | 0.5 µg/mL | 0.13 µg/mL | 0.13 µg/mL | 0.06 µg/mL | 8 µg/mL | 1 µg/mL | 0.008 µg/mL | 0.25 µg/mL | 
CC(C)(CF)n1cc(C(=O)O)c(=O)c2cc(F)c(N3CCNCC3)cc21.Cl | 0.13 µg/mL | 0.016 µg/mL | 0.03 µg/mL | 0.016 µg/mL |  | 0.25 µg/mL | 0.25 µg/mL | 0.016 µg/mL | 0.06 µg/mL | 0.03 µg/mL | 8 µg/mL | 1 µg/mL | 0.016 µg/mL | 0.06 µg/mL | 
Cl.N[C@H]1CCN(c2nc3c(cc2F)c(=O)c(C(=O)O)cn3C(CF)(CF)CF)C1 | 4 µg/mL | 0.5 µg/mL | 2 µg/mL | 2 µg/mL |  | 32 µg/mL | 32 µg/mL | 2 µg/mL | 2 µg/mL | 2 µg/mL | 125 µg/mL | 32 µg/mL | 0.25 µg/mL | 8 µg/mL | 
CC(C)(CF)n1cc(C(=O)O)c(=O)c2cc(F)c(N3CC(N)C3)cc21.Cl | 0.016 µg/mL | 0.004 µg/mL | 0.06 µg/mL | 0.016 µg/mL |  | 0.5 µg/mL | 0.5 µg/mL | 0.016 µg/mL | 0.13 µg/mL | 0.06 µg/mL | 2 µg/mL | 1 µg/mL | 0.06 µg/mL | 0.016 µg/mL | 
